Laboratory results taken from ChEMBL document CHEMBL3425433, “Discovery of bicyclic pyrazoles as class III histone deacetylase SIRT1 and SIRT2 inhibitors” (Bioorg Med Chem Lett, 2015).
Active and inactive are the calls of the source. The rule behind the calls is not given here.

Experiments:
[1] = target: T1, NAD-dependent protein deacetylase sirtuin-1 (Homo sapiens) (UniProt Q96EB6); experiment: Inhibition of His-tagged human recombinant SIRT1 expressed in Escherichia coli at 20 uM using Cbz-Lys(Ac)-AMC as substrate by fluorescence assay
T1 sequence (whole entry): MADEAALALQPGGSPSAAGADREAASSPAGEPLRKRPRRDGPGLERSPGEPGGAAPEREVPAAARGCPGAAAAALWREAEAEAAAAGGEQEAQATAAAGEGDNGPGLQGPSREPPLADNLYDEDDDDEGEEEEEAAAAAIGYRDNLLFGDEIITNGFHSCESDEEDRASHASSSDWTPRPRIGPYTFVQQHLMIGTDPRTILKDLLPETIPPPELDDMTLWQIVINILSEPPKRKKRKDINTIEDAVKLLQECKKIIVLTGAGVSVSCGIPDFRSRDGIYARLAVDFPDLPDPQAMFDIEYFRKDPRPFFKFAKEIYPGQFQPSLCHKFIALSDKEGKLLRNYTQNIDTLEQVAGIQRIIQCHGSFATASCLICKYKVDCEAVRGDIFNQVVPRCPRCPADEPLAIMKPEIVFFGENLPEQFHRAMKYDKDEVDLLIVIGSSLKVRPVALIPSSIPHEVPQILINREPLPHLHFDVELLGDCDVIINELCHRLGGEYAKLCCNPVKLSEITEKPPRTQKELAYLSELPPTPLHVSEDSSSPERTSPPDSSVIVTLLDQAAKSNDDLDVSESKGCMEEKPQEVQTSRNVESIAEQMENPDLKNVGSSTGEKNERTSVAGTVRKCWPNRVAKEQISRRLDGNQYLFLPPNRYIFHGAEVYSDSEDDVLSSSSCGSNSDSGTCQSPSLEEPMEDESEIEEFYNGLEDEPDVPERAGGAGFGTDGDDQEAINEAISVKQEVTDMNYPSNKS
Summary of the method: (§1)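 Fluorescence deacetylase assay with in-house Cbz-Lys(Ac)-AMC substrate. Values are means of three experiments on racemic material. Single-point lines were tested at 20 µM, and less than 20% inhibition was scored as no inhibition.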

Histone deacetylase 1 = Histone deacetylase 1 (Homo sapiens, UniProt Q13547); experiment: Inhibition of HDAC1 (unknown origin)
[2] = target: T2, NAD-dependent protein deacetylase sirtuin-2 (Homo sapiens) (UniProt Q8IXJ6); experiment: Inhibition of His-tagged human recombinant SIRT2 expressed in Escherichia coli at 20 uM using Cbz-Lys(Ac)-AMC as substrate by fluorescence assay; summary of the method: as §1
T2 sequence (whole entry): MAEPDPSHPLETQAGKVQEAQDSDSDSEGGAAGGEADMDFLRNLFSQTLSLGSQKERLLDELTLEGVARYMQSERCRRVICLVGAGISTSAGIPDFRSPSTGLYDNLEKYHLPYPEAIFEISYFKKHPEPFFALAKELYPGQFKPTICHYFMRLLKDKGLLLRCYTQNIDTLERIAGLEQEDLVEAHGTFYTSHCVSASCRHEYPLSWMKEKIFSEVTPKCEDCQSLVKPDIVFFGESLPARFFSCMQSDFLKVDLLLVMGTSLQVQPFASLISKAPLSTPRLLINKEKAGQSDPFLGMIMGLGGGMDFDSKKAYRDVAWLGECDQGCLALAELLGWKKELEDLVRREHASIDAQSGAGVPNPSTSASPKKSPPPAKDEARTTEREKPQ

[3] = target: T3, Histone deacetylase 8 (Homo sapiens) (UniProt Q9BY41); experiment: Inhibition of HDAC8 (unknown origin)
T3 sequence (whole entry): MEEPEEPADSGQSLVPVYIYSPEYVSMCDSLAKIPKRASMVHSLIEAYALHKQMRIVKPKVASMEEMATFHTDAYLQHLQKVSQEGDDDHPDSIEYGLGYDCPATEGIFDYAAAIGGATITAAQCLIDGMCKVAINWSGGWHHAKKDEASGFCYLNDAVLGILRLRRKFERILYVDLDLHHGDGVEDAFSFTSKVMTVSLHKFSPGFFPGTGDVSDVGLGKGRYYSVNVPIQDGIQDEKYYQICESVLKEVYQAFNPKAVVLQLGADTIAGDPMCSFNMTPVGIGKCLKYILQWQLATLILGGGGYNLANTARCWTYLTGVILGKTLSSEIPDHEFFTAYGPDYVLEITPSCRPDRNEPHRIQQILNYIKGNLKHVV

[4] = target: T4, Histone deacetylase 7 (Homo sapiens) (UniProt Q8WUI4); experiment: Inhibition of HDAC7 (unknown origin)
T4 sequence (whole entry): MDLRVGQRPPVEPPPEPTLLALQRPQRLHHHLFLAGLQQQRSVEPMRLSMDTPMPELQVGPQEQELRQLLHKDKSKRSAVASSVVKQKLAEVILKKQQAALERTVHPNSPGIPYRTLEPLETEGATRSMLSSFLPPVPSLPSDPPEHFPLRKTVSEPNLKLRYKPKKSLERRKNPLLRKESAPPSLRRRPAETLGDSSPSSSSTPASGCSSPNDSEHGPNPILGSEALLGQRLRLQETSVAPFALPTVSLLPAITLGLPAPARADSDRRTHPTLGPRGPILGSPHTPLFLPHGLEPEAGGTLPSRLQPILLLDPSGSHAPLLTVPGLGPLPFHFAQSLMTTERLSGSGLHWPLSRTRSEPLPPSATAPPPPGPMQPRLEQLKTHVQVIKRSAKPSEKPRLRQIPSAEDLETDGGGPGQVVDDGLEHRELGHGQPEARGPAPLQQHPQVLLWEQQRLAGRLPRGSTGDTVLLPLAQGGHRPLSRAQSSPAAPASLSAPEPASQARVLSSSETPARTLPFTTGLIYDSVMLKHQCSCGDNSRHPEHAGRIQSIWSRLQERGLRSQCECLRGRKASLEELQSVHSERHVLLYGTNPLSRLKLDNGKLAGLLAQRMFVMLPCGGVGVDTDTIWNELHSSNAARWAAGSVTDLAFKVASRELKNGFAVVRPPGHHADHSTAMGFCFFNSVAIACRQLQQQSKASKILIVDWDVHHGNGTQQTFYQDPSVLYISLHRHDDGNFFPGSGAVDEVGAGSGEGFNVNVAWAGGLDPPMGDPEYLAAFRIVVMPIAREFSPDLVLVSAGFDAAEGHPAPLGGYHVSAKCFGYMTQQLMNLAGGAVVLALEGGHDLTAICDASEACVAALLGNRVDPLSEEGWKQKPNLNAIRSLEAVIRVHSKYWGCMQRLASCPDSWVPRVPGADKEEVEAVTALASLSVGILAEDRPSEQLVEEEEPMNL

Histone deacetylase 2 = Histone deacetylase 2 (Homo sapiens, UniProt Q92769); experiment: Inhibition of HDAC2 (unknown origin)
[5] = target: Histone deacetylase 4 (Homo sapiens) (UniProt P56524); experiment: Inhibition of HDAC4 (unknown origin)
Chain of Histone deacetylase 4 (Homo sapiens) (P56524 whole entry): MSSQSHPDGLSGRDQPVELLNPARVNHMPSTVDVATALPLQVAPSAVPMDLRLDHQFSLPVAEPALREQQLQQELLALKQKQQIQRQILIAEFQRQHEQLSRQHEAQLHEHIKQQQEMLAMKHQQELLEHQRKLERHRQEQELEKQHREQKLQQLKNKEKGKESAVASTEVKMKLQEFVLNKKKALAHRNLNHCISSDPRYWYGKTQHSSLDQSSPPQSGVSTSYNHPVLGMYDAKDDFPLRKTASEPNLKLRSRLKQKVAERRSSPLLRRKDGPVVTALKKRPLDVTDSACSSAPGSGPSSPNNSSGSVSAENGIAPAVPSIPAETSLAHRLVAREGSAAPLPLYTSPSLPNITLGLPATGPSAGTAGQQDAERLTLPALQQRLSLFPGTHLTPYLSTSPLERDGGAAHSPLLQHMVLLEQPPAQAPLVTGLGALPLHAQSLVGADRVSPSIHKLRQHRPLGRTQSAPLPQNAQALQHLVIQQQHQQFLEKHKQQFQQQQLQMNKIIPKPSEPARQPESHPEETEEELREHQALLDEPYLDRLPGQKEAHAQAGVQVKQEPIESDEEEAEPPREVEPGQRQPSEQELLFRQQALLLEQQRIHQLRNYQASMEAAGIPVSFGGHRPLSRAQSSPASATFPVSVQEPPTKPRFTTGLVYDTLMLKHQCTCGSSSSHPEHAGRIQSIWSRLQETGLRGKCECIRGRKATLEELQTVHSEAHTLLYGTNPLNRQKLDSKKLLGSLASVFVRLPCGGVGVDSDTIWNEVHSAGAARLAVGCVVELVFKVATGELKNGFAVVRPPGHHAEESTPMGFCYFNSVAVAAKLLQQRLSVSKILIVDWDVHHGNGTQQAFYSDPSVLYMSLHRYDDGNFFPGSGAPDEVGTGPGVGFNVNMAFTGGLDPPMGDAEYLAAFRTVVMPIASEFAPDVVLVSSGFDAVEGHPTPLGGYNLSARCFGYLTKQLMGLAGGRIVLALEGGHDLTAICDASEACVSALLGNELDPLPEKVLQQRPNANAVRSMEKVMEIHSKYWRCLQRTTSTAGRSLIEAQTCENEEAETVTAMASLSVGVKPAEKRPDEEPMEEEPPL

Chain of Histone deacetylase 2 (Q92769 whole entry): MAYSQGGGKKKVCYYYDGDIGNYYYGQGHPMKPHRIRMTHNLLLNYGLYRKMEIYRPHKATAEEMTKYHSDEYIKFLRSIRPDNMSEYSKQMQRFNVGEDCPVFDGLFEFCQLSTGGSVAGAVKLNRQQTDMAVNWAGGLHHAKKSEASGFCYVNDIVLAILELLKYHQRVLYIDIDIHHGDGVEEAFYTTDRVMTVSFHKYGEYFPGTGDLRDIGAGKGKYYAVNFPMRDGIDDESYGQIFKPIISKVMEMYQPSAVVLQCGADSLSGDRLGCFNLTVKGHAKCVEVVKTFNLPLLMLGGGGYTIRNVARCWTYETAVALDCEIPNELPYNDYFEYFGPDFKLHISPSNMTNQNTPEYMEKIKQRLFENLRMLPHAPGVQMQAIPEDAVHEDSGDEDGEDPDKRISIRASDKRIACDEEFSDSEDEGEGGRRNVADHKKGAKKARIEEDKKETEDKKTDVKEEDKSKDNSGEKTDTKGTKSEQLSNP
Chain of Histone deacetylase 1 (Q13547 whole entry): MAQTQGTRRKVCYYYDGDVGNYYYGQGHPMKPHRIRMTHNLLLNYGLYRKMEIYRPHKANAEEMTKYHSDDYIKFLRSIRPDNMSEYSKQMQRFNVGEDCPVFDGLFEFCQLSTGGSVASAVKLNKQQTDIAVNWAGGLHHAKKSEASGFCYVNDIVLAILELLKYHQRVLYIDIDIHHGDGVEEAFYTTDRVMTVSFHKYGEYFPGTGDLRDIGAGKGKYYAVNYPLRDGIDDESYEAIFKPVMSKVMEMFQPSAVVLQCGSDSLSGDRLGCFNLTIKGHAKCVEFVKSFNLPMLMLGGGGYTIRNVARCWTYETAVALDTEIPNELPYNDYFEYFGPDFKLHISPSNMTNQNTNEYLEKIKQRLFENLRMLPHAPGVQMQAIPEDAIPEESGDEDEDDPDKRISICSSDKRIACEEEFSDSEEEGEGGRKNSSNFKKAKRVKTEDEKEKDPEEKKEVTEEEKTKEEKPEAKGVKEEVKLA

Structure (SMILES): NC(=O)C1CCCc2c(-c3cccs3)n[nH]c21 (racemic)
- inhibition [1]: 47%
- inhibition (Histone deacetylase 1): inactive
- inhibition [2]: < 20%
- inhibition [3]: inactive
- inhibition [4]: inactive
- inhibition (Histone deacetylase 2): inactive
- inhibition [5]: inactive

Structure (SMILES): CC1(C)Cc2c(-c3ccc(Cl)c(Cl)c3)n[nH]c2C(C(N)=O)C1 (racemic)
- inhibition [1]: 23%
- inhibition (Histone deacetylase 1): inactive
- inhibition [2]: 28%
- inhibition [3]: inactive
- inhibition [4]: inactive
- inhibition (Histone deacetylase 2): inactive
- inhibition [5]: inactive

Structure (SMILES): NC(=O)C1CCCc2c(-c3csc4ccccc34)n[nH]c21 (racemic)
- inhibition [1]: 48%
- inhibition (Histone deacetylase 1): inactive
- inhibition [2]: 44%
- inhibition [3]: inactive
- inhibition [4]: inactive
- inhibition (Histone deacetylase 2): inactive
- inhibition [5]: inactive

Structure (SMILES): NC(=O)C1CC(c2ccccc2)Cc2c(-c3ccc(Cl)cc3)n[nH]c21 (mixture of isomers)
- inhibition [1]: 59%
- inhibition (Histone deacetylase 1): inactive
- inhibition [2]: 62%
- inhibition [3]: inactive
- inhibition [4]: inactive
- inhibition (Histone deacetylase 2): inactive
- inhibition [5]: inactive

Structure (SMILES): NC(=O)C1CCCc2c(-c3ccccc3)n[nH]c21 (racemic)
- inhibition [1]: 44%
- inhibition (Histone deacetylase 1): inactive
- inhibition [2]: < 20%
- inhibition [3]: inactive
- inhibition [4]: inactive
- inhibition (Histone deacetylase 2): inactive
- inhibition [5]: inactive
